Screens (PubChem BioAssay)
Shown are actives, neighbours in structure and some others; about 1.8% of the full set was active somewhere.
Hep lipid drop = modulators of hepatic lipid droplet formation | inhibition, % at 6.5 µM | 240,000 tested, 0.4% active | AID 1656 | AML12 mouse hepatocytes, oleate lipid droplets, BODIPY imaging;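 active = lipid droplet intensity inhibited by at least 50%, with more than 500 cells counted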
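Material: mouse AML12 hepatocyte cell line, fixed after treatment; Timing: compound with oleate, overnight; Technique: high-content imaging of BODIPY-stained droplets and DAPI nuclei; Probe or stimulus: oleate, 100 µM final; Dosing: compound at 6.5 µM only.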
Jurkat NFkB inh = inhibitors of the PMA/ionomycin-induced NF-kB reporter in Jurkat cells; 330,000 tested, 0.53% active; PMA/ionomycin-induced NF-kB luciferase reporter, luminescence; inhibition, % at 4 µM; in the data active = inhibition above about 50%
697 NFkB inh = inhibitors of the PMA/ionomycin-induced NF-kB reporter in 697 B cells; AID 435022; 697 B-cell NF-kB luciferase reporter, 16 h; 330,000 tested, 0.33% active; inhibition, % at 4 µM; in the data active = inhibition above about 35%
H9c2 TAG inh = inhibitors of triacylglycerol accumulation | 230,000 tested, 0.66% active | H9c2 cells, Nile Red lipid (TAG) fluorescence; cells loaded with 200 µM oleic acid | inhibition, % at 12.5 µM;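 active = pattern-corrected inhibition of lipid staining of at least 50% with the nuclear-stain viability signal not falling by more than 50%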;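 note: 0% = DMSO wells and 100% = triacsin C control wells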
hiPSC survival = enhancers of human iPSC single-cell survival. hiPSC single-cell survival, ATPlite luminescence; 100% = ROCK inhibitor wells, 0% = DMSO. survival enhancement, % at 20 µM. 360,000 tested, 0.044% active; in the data active = survival enhancement above about 18%;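 note: cells exposed to compounds for 16 hours before the ATP read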
Gli-Sufu block = blocks Gli-Sufu signaling in a luciferase reporter; Sufu-KO-LIGHT fibroblasts, Gli luciferase reporter luminescence; inhibition, % at 5 µM; 340,000 tested, 0.74% active; AID 588413;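 active = inhibition above about 55%, limit read from the data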;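 note: 0% = DMSO-treated cells and 100% = wells with medium but no cells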
Gli-Sufu confirm = Gli-SUFU antagonism confirmation, single concentration; shares compounds with Gli-Sufu block; 2,500 tested, 40% active; Sufu-KO-LIGHT cells, Gli luciferase reporter, luminescence; inhibition, % at 5 µM;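 active = mean inhibition at 5 µM reaching about 45%, limit read from the data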;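 note: plate controls were DMSO-treated cells for no effect and wells lacking cells for full effect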
SufuKO cytotox = cytotoxic in Gli-SUFU antagonist counter-screen; cytotoxicity, % at 5 µM; AID 651994; Sufu-KO-LIGHT cells cytotoxicity, ATP luminescence; 2,500 tested, 32% active; shares compounds with Gli-Sufu block;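 active = mean cytotoxicity at 5 µM above about 25%, limit read from the data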;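 note: cells exposed to compound overnight for roughly 16 to 18 hours; plate controls were DMSO wells with cells for no effect and medium without cells for full effect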
Wnt3a cs = counter-screen for Gli-SUFU antagonists: Wnt3a reporter inhibition | shares compounds with Gli-Sufu block | Wnt-LIGHT cells, Wnt3a-driven luciferase reporter, luminescence | inhibition, % at 6.25 µM | 2,500 tested, 20% active | AID 651995;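 active = mean inhibition above about 25%, limit read from the data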
Numbers without * were called inactive; . = not tested or not shown; ! = a repeat was not active.

SMILES | Hep lipid drop | Jurkat NFkB inh | 697 NFkB inh | H9c2 TAG inh | hiPSC survival | Gli-Sufu block | Gli-Sufu confirm | SufuKO cytotox | Wnt3a cs
COc1ccc(OC)c(CN2CCCC(CO)C2)c1 (stereo not drawn) | 15 | 5 | 16 | . | -1 | 59* | 17 | -4 | 11
CCCN(Cc1ccc(C)cc1)C(=O)c1ccc(CNS(=O)(=O)c2ccc(C(C)=O)cc2)cc1 | . | -25 | -33 | 3 | 4 | -39 | . | . | .
NCCc1nnc(SCc2ccc(F)cc2)o1 | . | -17 | 17 | -3 | -1 | 68* | 8 | 5 | 2
COc1cc(NC(=O)c2cc3ccccc3cc2OC)ccc1NC(=O)c1cccs1 | 1 | 3 | 28 | . | 0 | 57* | 35 | 16 | -71
CCCc1cc(=O)oc2cc(C)cc(OCC(=O)O)c12 | . | -12 | 8 | 17 | 0 | 100* | 5 | -5 | -9
CCOCCCNC(=O)C1CCN(C(=O)Nc2ccc(C)cc2)CC1 | . | 0 | 22 | . | -2 | 1 | . | . | .
COc1ccccc1C=NN=Cc1ccccc1O | . | . | . | 1 | -1 | -30 | . | . | .
CCN1CCN(c2oc(-c3ccccc3C)nc2S(=O)(=O)c2ccccc2)CC1 | . | -27 | -40 | -11 | 0 | 52 | 22 | 2 | -24
CCc1ccc(-c2cc(C)no2)cc1S(=O)(=O)NCCCN1CCN(c2ccccc2)CC1 | -36 | 29 | -39 | . | -1 | 50 | 18 | 29* | -55
Cn1c(N2CCCC2)nc2c1c(=O)n(Cc1ccc(F)cc1)c(=O)n2C | . | 4 | 0 | -30 | -1 | 53 | 12 | 2 | -20
O=C(Nc1nc(-c2cc3ccccc3o2)cs1)c1ccc(S(=O)(=O)N2CCCC2)cc1 | -18 | 27 | 23 | . | 0 | 50 | 59* | 30* | -11
O=C(NCC1CCCN1S(=O)(=O)c1cccs1)c1ccc([N+](=O)[O-])cc1 (stereo not drawn) | . | 13 | 1 | -10 | 0 | -6 | . | . | .
COc1ccc(NC(=O)COCC(=O)Nc2ccc(C)cc2)cc1 | 15 | 7 | 5 | 4 | -1 | 54 | 21 | 13 | -2
CCc1cc(C(=O)N2CCCC(N3CCN(c4cccc(C(F)(F)F)c4)CC3)C2)n(C)n1 (stereo not drawn) | -6 | 11 | -68 | . | 0 | 55* | 30 | 17 | -29
CC(C)C(=O)N1CCN(c2ccccc2NC(=O)COc2ccccc2)CC1 | -16 | 7 | -7 | -6 | 0 | 54 | 28 | 10 | -22
Cc1ccc(S(=O)(=O)N2c3cc(C)ccc3OCC2C(C)(C)C)cc1 (stereo not drawn) | 0 | 32 | -6 | 29 | 17 | 7 | . | . | .
CCn1cc[n+](C)c1P(c1ccccc1)c1ccccc1 | -98 | 8 | 13 | . | 1 | 51 | 55* | 13 | 23
CCCCCn1c(=N)n(CC(O)COc2ccccc2OC)c2ccccc21 (stereo not drawn) | -32 | 13 | -11 | 37 | -4 | 81*! | 41 | 17 | -14
Cc1ccc(CS(=O)(=O)CCC(=O)NCc2ccccc2Cl)cc1 | 12 | -11 | 9 | . | 0 | 53 | 8 | 22 | -16
COc1cccc(/C=N\NC(=O)c2ccc(Cn3cc(Br)c([N+](=O)[O-])n3)o2)c1O | -9 | 5 | -108 | 34 | 0 | 56* | 50* | 13 | 47*
CCc1ccc(/C(C)=N/NC(=O)c2ccccn2)cc1 | -4 | -6 | -14 | -7 | 1 | -16 | . | . | .
COC(=O)c1ccccc1NC1=C/C(=N\S(=O)(=O)c2ccc(C(=O)O)cc2)c2ccccc2C1=O | -2 | 19 | -1 | . | 2 | 5 | . | . | .
Clc1ccc(-c2cn(-c3ccc(Cl)cc3)c3[n+]2CCCCC3)cc1 | 24 | 14 | 10 | -5 | 0 | 58* | 58* | 29* | -43
Cc1ccc(NC(=O)C2CCN(S(=O)(=O)c3c(C)noc3C)CC2)cc1C | 3 | 12 | 12 | -4 | 0 | -2 | . | . | .
COc1ccc2[nH]c3c(c2c1)CCN1C(=O)C(CC(=O)NCCN2CCOCC2)C[C@H](C(=O)N2CCCCC2)[C@@]31CCc1ccccc1 (stereo partly drawn) | . | . | -10 | 3 | -2 | -6 | . | . | .
SMILES | Hep lipid drop | Jurkat NFkB inh | 697 NFkB inh | H9c2 TAG inh | hiPSC survival | Gli-Sufu block | Gli-Sufu confirm | SufuKO cytotox | Wnt3a cs
CCN(CC)S(=O)(=O)c1ccc(C)c(NC(=S)N2CCN(C/C=C/c3ccccc3)CC2)c1 | -40 | 29 | -18 | -13 | 1 | 66* | 39 | 31* | -8
C=Cn1cc[n+](CC(=O)c2ccc(-c3ccccc3)cc2)c1 | 0 | 12 | -6 | -2 | 0 | 53 | 37 | 8 | -29
Cn1c(CNC(=O)c2ccco2)nnc1SCC(=O)Nc1ccc(Cl)cc1 | . | -2 | 18 | 6 | 0 | 97* | 24 | -9 | -12
C=Cc1ccc(Cn2c(=O)n(C)c(=O)c3sccc32)cc1 | . | 1 | -19 | . | 0 | 54 | 35 | 16 | 4
COc1ccc(N2C(=O)c3ccc(C(=O)OC(C)C)cc3C2=O)cc1 | -6 | 1 | 11 | -3 | -4 | 91* | 21 | 20 | 22
Cc1nnsc1C(=O)Nc1ccc(S(=O)(=O)N2CCC(C)CC2)cc1 | 6 | 12 | -61 | . | 0 | 54 | 28 | 23 | -59
Cc1cc(C)nc(/N=C(\N)Nc2ccc(CC(=O)OC(C)C)cc2)n1 | -31 | 42 | -72 | . | 0 | 65* | 48* | 38* | -4
COCCCN=C1NN=C(c2cc(C)n(-c3ccccc3F)c2C)CS1 | 8 | -26 | -63 | 12 | -3 | 38 | . | . | .
CC(=O)c1ccc(S(=O)(=O)N2CCN(CCOc3ccc(Br)cc3)CC2)cc1 | . | 32 | -17 | -43 | 0 | 10 | . | . | .
CC(C(=O)N1CCc2ccccc21)n1cnc2c1c(=O)n(C)c(=O)n2C (stereo not drawn) | . | 8 | -3 | -9 | 0 | 1 | . | . | .
